Experimental data as given in PMC3760280 (Structure (London, England : 1993), 2013).
Read-outs that look alike come from different tables or passages of the source. Values belong to the molecule of their own block, whether it stands above or below them. Square brackets hold non-standard residues; d marks the D form. Peptide text beside a SMILES is read from it. * marks the point of attachment. FITC = O=C1OC2(c3ccc(O)cc3Oc3cc(O)ccc32)c2ccc(NC(=S)*)cc21; pT = C[C@@H](OP(=O)(O)O)[C@H](N)C(=O)O; pS = N[C@@H](COP(=O)(O)O)C(=O)O

Experiments:
[1] = target: GST-TopBP1 BRCT5 (Homo sapiens, UniProt Q92547); assay: Fluorescence polarization; type: binding
Summary of the method: (§1)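 Human TopBP1 GST fusions of BRCT4/5 (549–746) or BRCT5 (641–746), wild type or point mutants, were expressed in E. coli BL21-Gold and glutathione-affinity purified. Plates sat 15 min at room temperature, then FP was read at ex 485/em 538 nm. Kd was curve-fitted and averaged over ≥3 independent titrations.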

[2] = target: GST-TopBP1 BRCT4/5 (Homo sapiens, UniProt Q92547); assay: Fluorescence polarization; type: binding
Summary of the method: as §1

[3] = target: GST-BRCT5 R681E/K682E (TopBP1) (Homo sapiens, UniProt Q92547, K682E/R681E); assay: Fluorescence polarization; type: binding
Summary of the method: as §1

[4] = target: GST-BRCT5 K704A (TopBP1) (Homo sapiens, UniProt Q92547, K704A); assay: Fluorescence polarization; type: binding
Summary of the method: as §1

[5] = target: T1, FITC-labeled MDC1 SDT di-phospho-peptide with +2 Val to Asp, FITC-GFIDpSDpTDDEEE-NH2; assay: fluorescence polarisation
T1 chain: GFIDSDTDDEEE

[6] = target: T2, FITC-labeled MDC1 consensus SDT di-phospho-peptide FITC-GFIDpSDpTDVEEE-NH2; assay: fluorescence polarisation
T2 chain: GFIDSDTDVEEE

[7] = target: T3, FITC-labeled non-phosphorylated MDC1 consensus SDT peptide FITC-…-NH2; assay: fluorescence polarisation
T3 chain: GFIDSDTDVEEE

[8] = target: T4, FITC-labeled pSer MDC1 consensus SDT peptide FITC-GFIDpSDTDVEEE-NH2; assay: fluorescence polarisation
T4 chain: GFIDSDTDVEEE

[9] = target: T5, FITC-labeled pThr MDC1 consensus SDT peptide FITC-GFIDSDpTDVEEE-NH2; assay: fluorescence polarisation
T5 chain: GFIDSDTDVEEE

[10] = target: T6, FITC-labeled MDC1 consensus SDT di-phospho-peptide FITC-GFIDpSDpTDVEEE-NH2; assay: fluorescence polarisation
T6 peptide: {FITC}-GFID[pS]D[pT]DVEEE-NH2

GST-BRCT5 K704A (TopBP1), sequence (Q92547 641-746 K704A): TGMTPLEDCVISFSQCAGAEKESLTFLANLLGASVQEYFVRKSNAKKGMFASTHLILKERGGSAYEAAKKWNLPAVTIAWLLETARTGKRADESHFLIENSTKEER
GST-BRCT5 R681E/K682E (TopBP1), sequence (Q92547 641-746 R681E/K682E): as the sequence (Q92547 641-746 K704A) above, with R41E, K42E, A64K counted along it

Molecule: CC[C@H](C)[C@H](NC(=O)[C@H](Cc1ccccc1)NC(=O)CNC(=S)Nc1ccc2c(c1)C(=O)OC21c2ccc(O)cc2Oc2cc(O)ccc21)C(=O)N[C@@H](CC(=O)O)C(=O)N[C@@H](CO)C(=O)N[C@@H](CC(=O)O)C(=O)N[C@H](C(=O)N[C@@H](CC(=O)O)C(=O)N[C@H](C(=O)N[C@@H](CCC(=O)O)C(=O)N[C@@H](CCC(=O)O)C(=O)N[C@@H](CCC(=O)O)C(N)=O)C(C)C)[C@@H](C)O [FITC-GFIDSDTDVEEE-NH2] ({FITC}-GFIDSDTDVEEE-NH2)
Kd [1]: 310 ± 70 µM

Molecule: CC[C@H](C)[C@H](NC(=O)[C@H](Cc1ccccc1)NC(=O)CNC(=S)Nc1ccc2c(c1)C(=O)OC21c2ccc(O)cc2Oc2cc(O)ccc21)C(=O)N[C@@H](CC(=O)O)C(=O)N[C@@H](COP(=O)(O)O)C(=O)N[C@@H](CC(=O)O)C(=O)N[C@H](C(=O)N[C@@H](CC(=O)O)C(=O)N[C@H](C(=O)N[C@@H](CCC(=O)O)C(=O)N[C@@H](CCC(=O)O)C(=O)N[C@@H](CCC(=O)O)C(N)=O)C(C)C)[C@@H](C)O [FITC-GFIDpSDTDVEEE-NH2] ({FITC}-GFID[pS]DTDVEEE-NH2)
Kd [1]: 105 ± 9 µM

B1: GST-TopBP1 BRCT5 (641-746), Q92547 641-746 (domain or fragment)
chain: TGMTPLEDCVISFSQCAGAEKESLTFLANLLGASVQEYFVRKSNAKKGMFASTHLILKERGGSKYEAAKKWNLPAVTIAWLLETARTGKRADESHFLIENSTKEER
modifications: not checked
Kd [5]: 24 µM
Kd [6]: 28 µM
Kd [7]: 310 µM
Kd [8]: 105 µM
Kd [9]: 98 µM

B2: GST-TopBP1 BRCT4/5 (549-746) (domain or fragment)
chain: EEGLFSQKSFLVLGFSNENESNIANIIKENAGKIMSLLSRTVADYAVVPLLGCEVEATVGEVVTNTWLVTCIDYQTLFDPKSNPLFTPVPVMTGMTPLEDCVISFSQCAGAEKESLTFLANLLGASVQEYFVRKSNAKKGMFASTHLILKERGGSKYEAAKKWNLPAVTIAWLLETARTGKRADESHFLIENSTKEER
Kd [10]: 27 ± 4 µM

Continued, values first:

Kd [1]: 98 ± 9 µM
Molecule: CC[C@H](C)[C@H](NC(=O)[C@H](Cc1ccccc1)NC(=O)CNC(=S)Nc1ccc2c(c1)C(=O)OC21c2ccc(O)cc2Oc2cc(O)ccc21)C(=O)N[C@@H](CC(=O)O)C(=O)N[C@@H](CO)C(=O)N[C@@H](CC(=O)O)C(=O)N[C@H](C(=O)N[C@@H](CC(=O)O)C(=O)N[C@H](C(=O)N[C@@H](CCC(=O)O)C(=O)N[C@@H](CCC(=O)O)C(=O)N[C@@H](CCC(=O)O)C(N)=O)C(C)C)[C@@H](C)OP(=O)(O)O [FITC-GFIDSDpTDVEEE-NH2] ({FITC}-GFIDSD[pT]DVEEE-NH2)

Kd [1]: 24 ± 3 µM
Molecule: CC[C@H](C)[C@H](NC(=O)[C@H](Cc1ccccc1)NC(=O)CNC(=S)Nc1ccc2c(c1)C(=O)OC21c2ccc(O)cc2Oc2cc(O)ccc21)C(=O)N[C@@H](CC(=O)O)C(=O)N[C@@H](COP(=O)(O)O)C(=O)N[C@@H](CC(=O)O)C(=O)N[C@H](C(=O)N[C@@H](CC(=O)O)C(=O)N[C@@H](CC(=O)O)C(=O)N[C@@H](CCC(=O)O)C(=O)N[C@@H](CCC(=O)O)C(=O)N[C@@H](CCC(=O)O)C(N)=O)[C@@H](C)OP(=O)(O)O [FITC-GFIDpSDpTDDEEE-NH2] ({FITC}-GFID[pS]D[pT]DDEEE-NH2)

Kd [1]: 28 ± 4 µM
Kd [2]: 27 ± 4 µM
Kd [3]: 280 ± 60 µM
Kd [4]: 210 ± 50 µM
Molecule: CC[C@H](C)[C@H](NC(=O)[C@H](Cc1ccccc1)NC(=O)CNC(=S)Nc1ccc2c(c1)C(=O)OC21c2ccc(O)cc2Oc2cc(O)ccc21)C(=O)N[C@@H](CC(=O)O)C(=O)N[C@@H](COP(=O)(O)O)C(=O)N[C@@H](CC(=O)O)C(=O)N[C@H](C(=O)N[C@@H](CC(=O)O)C(=O)N[C@H](C(=O)N[C@@H](CCC(=O)O)C(=O)N[C@@H](CCC(=O)O)C(=O)N[C@@H](CCC(=O)O)C(N)=O)C(C)C)[C@@H](C)OP(=O)(O)O [FITC-GFIDpSDpTDVEEE-NH2] ({FITC}-GFID[pS]D[pT]DVEEE-NH2)
